From PubChem
Gli-Sufu antag: blocks Gli-Sufu signaling in a luciferase reporter; Sufu-KO-LIGHT fibroblasts, Gli luciferase reporter luminescence; inhibition, % at 5 µM; 0.74% of 340,000 active;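 active means inhibition above about 55%, limit read from the data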;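 further: 0% = DMSO-treated cells and 100% = wells with medium but no cells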
Jurkat NFkB inh: inhibitors of the PMA/ionomycin-induced NF-kB reporter in Jurkat cells; PMA/ionomycin-induced NF-kB luciferase reporter, luminescence; inhibition, % at 4 µM; 0.53% of 330,000 active; AID 435003; in the data active means inhibition above about 50%
GalR3 antag: blocks the human galanin receptor 3 | HEK293 GalR3-CNG cAMP membrane potential fluorescence; galR3 body fused to GalR1 C-terminus | O60755 | AID 651719 | inhibition, % at 3 µM | 0.44% of 360,000 active;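 active means inhibition above the screen-wide average plus 3 SD, cut at about 13% in these data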;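 further: forskolin and galanin both at EC90 stimulate the cells; cAMP rise reported by CNG channel membrane potential dye signal; 0% = forskolin plus galanin with DMSO and 100% = forskolin alone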
NR2E3 ag-1: human photoreceptor-specific nuclear receptor agonism. Q9Y5X4. CHO-S Gal4-NCOR/VP16-NR2E3 two-hybrid, luciferase. inhibition of corepressor binding, % at 3.98 µM. 0.35% of 360,000 active. AID 602229;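 active means inhibition above the mean of all tested compounds plus 3 SD, cut at about 70% in these data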;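 further: 0% = DMSO with NR2E3 transfected cells and 100% = cells lacking NR2E3 construct; higher means lower luciferase signal from less NR2E3 corepressor binding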
Target sequence (Q9Y5X4 whole entry, looked up, the tested form may be a part): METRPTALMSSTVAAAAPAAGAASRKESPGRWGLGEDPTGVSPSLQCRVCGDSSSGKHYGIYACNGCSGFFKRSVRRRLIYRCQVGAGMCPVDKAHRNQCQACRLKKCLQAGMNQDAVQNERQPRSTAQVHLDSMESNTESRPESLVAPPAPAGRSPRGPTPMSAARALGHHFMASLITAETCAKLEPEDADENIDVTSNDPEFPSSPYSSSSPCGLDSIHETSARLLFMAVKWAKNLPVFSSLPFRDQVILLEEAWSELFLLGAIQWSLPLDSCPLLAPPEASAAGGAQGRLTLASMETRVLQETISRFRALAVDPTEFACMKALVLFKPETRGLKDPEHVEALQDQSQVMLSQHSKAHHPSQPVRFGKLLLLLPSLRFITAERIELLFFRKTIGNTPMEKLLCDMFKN
NR2E3 ag-2: NR2E3 (human) agonism. GST-NR2E3/biotin-RetCOR TR-FRET, 1536-well. inhibition of corepressor binding, % at 4.78 µM. Q9Y5X4. 0.12% of 320,000 active;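 active means percent inhibition above the cutoff of mean plus 3 SD of all tested compounds, set per screening campaign, cut at about 20% in these data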;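 further: 0% = DMSO wells and 100% = biotin wells as full block of FRET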
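System: GST-NR2E3 and biotin-RetCOR proteins; probe or stimulus: 7 nM biotin-RetCOR; doses: compound at 4.8 µM, single dose; schedule: Compound–protein incubation for 5 h at 4 °C; detection: time-resolved FRET; read-out: percent inhibition; controls: biotin wells as high control, 0.6% DMSO wells as low control; format: 1536-well plates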
697 NFkB inh: lowers PMA/ionomycin-induced NF-kB signal in 697 B cells; 697 B-cell NF-kB luciferase reporter, 16 h; inhibition, % at 4 µM; 0.33% of 330,000 active; in the data active means inhibition above about 35%
Gli-Sufu confirm: Gli-SUFU antagonism confirmation, single concentration; AID 602428; shares compounds with Gli-Sufu antag; inhibition, % at 5 µM; Sufu-KO-LIGHT cells, Gli luciferase reporter, luminescence; 40% of 2,500 active;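 active means mean inhibition at 5 µM reaching about 45%, limit read from the data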;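 further: plate controls were DMSO-treated cells for no effect and wells lacking cells for full effect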
Gli cytotox: counter-screen for Gli-SUFU antagonists: cytotoxicity; shares compounds with Gli-Sufu antag; cytotoxicity, % at 5 µM; Sufu-KO-LIGHT cells cytotoxicity, ATP luminescence; 32% of 2,500 active; AID 651994;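 active means mean cytotoxicity at 5 µM above about 25%, limit read from the data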;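 further: cells exposed to compound overnight for roughly 16 to 18 hours; plate controls were DMSO wells with cells for no effect and medium without cells for full effect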
Wnt3a counter: inhibits Wnt3a reporter, counter-screen for Gli-SUFU antagonists; Wnt-LIGHT cells, Wnt3a-driven luciferase reporter, luminescence; shares compounds with Gli-Sufu antag; inhibition, % at 6.25 µM; 20% of 2,500 active;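 active means mean inhibition above about 25%, limit read from the data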
* hit, by the source's call. An excerpt weighted towards active compounds, which were near 1.8% of everything screened.

Screening COCCOC(=O)c1[nH]c2c(c1C)C(=O)CC(c1cccs1)C2 (stereo not drawn) returned Gli-Sufu antag 5, GalR3 antag -1 and NR2E3 ag-1 -25.
For CC(C)(CNC(=O)Cc1ccc(Br)cc1)N1CCOCC1 the results were Gli-Sufu antag 9, Jurkat NFkB inh -8, GalR3 antag -10, NR2E3 ag-1 13, NR2E3 ag-2 1 and 697 NFkB inh -7.
For CC(NC(=O)CN(C)Cc1nc2ccccc2c(=O)[nH]1)c1ccccc1 (stereo not drawn) the results were Gli-Sufu antag 0, Jurkat NFkB inh 0, GalR3 antag -1, NR2E3 ag-1 -8, NR2E3 ag-2 4 and 697 NFkB inh 2.
For COc1ccc(C(=O)N2CCc3c([nH]c4ccccc34)C2C(F)(F)F)cc1 (stereo not drawn) the results were Gli-Sufu antag -2, Jurkat NFkB inh 9, GalR3 antag -1, NR2E3 ag-1 18, NR2E3 ag-2 -3 and 697 NFkB inh 0.
CC1(Oc2cccc(C#N)c2)CCN(Cc2csc3ccccc23)C1 (stereo not drawn) was read as GalR3 antag -2 and NR2E3 ag-1 -14.
For Clc1cccc(Nc2ncnc3ccc(Br)cc23)c1 the results were Gli-Sufu antag 62*, Jurkat NFkB inh 8, GalR3 antag -9, NR2E3 ag-1 -27, NR2E3 ag-2 14, 697 NFkB inh -30, Gli-Sufu confirm 20, Gli cytotox 2 and Wnt3a counter 11.
For Nc1ncnc2c1ncn2[C@@H]1O[C@H](C(=O)N[C@@H](CCc2ccccc2)C(=O)O)[C@@H](O)[C@H]1O the results were GalR3 antag -8.
Screening COc1cc(NC(=O)c2cc(-c3ccccc3Cl)on2)cc(OC)c1OC returned Gli-Sufu antag 4, Jurkat NFkB inh 46, GalR3 antag -1, NR2E3 ag-1 -32, NR2E3 ag-2 2 and 697 NFkB inh -41.
For CCCCN(CC)CCCNC(=O)c1cc2c(-c3ccc(OC)c(OC)c3)nn(C)c2s1 the results were Gli-Sufu antag 56*, Jurkat NFkB inh -48, GalR3 antag -6, NR2E3 ag-1 -7, NR2E3 ag-2 1, 697 NFkB inh 1, Gli-Sufu confirm 17, Gli cytotox 11 and Wnt3a counter -14.
`COc1ccc(CCN2CC(C(=O)O)CC2=O)cc1` (stereo not drawn) gave Gli-Sufu antag 96*, Jurkat NFkB inh 5, GalR3 antag -6, NR2E3 ag-1 13, NR2E3 ag-2 1, 697 NFkB inh 20, Gli-Sufu confirm 3, Gli cytotox 3 and Wnt3a counter -5.
For O=C(CN1CCCC1)N/N=C/c1c(O)ccc2ccccc12 the results were Gli-Sufu antag 55, Jurkat NFkB inh 20, GalR3 antag -7, NR2E3 ag-1 -13, NR2E3 ag-2 -3, 697 NFkB inh 8, Gli-Sufu confirm 66*, Gli cytotox 37* and Wnt3a counter 60*.
COC(=O)[C@]12C[C@H](CC(=O)NCCCN3CCCC3=O)C(=O)N(CCC3=CCCCC3)C1=C[C@H](C(C)(C)C)O[C@@H]2C was read as GalR3 antag -3.
Clc1ccc(-c2cn(-c3ccccc3)c3[n+]2CCS3)cc1 was read as Gli-Sufu antag 56*, Jurkat NFkB inh 7, GalR3 antag -4, NR2E3 ag-1 11, NR2E3 ag-2 2, 697 NFkB inh -18, Gli-Sufu confirm 56*, Gli cytotox 24 and Wnt3a counter -12.
